In ChEMBL document CHEMBL4390658, “Rational design of allosteric modulators of the aromatase enzyme: An unprecedented therapeutic strategy to fight breast cancer” (Eur J Med Chem, 2019):

What was measured:
MCF7 = experiment: Growth inhibition of human MCF7 cells incubated for 72 hrs by cell counting based method; type: functional; details: MCF7, 72 h
In short: (§1)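 MCF-7 (ER+) and MDA-MB-231 (ER−) cells from ATCC, seeded at 50000 cells/well in triplicate. After 24 h, exposed for 72 h to graded concentrations, up to 200 µM. Cells trypsinized and counted electronically. Means of three independent experiments, each in triplicate, used for dose-response curves and GI50.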

Aromatase [1] = molecular target: T1, Aromatase (Homo sapiens, UniProt P11511); experiment: Inhibition of recombinant human aromatase preincubated for 10 mins followed by substrate and beta-NADP+ addition and measured for 60 mins by fluorescence method
T1 sequence (P11511 whole entry): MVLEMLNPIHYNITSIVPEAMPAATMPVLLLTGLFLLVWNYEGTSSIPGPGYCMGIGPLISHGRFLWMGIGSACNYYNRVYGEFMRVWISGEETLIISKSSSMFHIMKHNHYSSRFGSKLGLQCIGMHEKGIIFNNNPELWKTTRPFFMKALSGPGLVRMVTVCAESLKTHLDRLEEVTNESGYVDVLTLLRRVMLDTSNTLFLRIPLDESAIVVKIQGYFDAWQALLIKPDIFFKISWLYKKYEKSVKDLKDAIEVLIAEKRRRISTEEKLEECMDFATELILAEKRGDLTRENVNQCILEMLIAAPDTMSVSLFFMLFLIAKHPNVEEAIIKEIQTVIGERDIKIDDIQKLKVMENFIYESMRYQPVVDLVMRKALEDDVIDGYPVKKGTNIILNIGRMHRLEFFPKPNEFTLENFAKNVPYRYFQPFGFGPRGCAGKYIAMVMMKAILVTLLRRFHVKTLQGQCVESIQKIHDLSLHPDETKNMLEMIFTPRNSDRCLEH

Aromatase [2] = molecular target: T1, Aromatase; experiment: Mixed type inhibition of recombinant human aromatase assessed as Vmax preincubated for 10 min followed by different substrate concentration and beta-NADP+ addition measured for 60 mins by fluorescence method based Michaelis-menten analysis (reference value: 93.3 +/- 1.3 /ms); details: 1 h
Aromatase [3] = molecular target: T1, Aromatase; experiment: Inhibition of recombinant human aromatase at 100 uM preincubated for 10 mins followed by substrate and beta-NADP+ addition and measured for 60 mins by fluorescence method; details: 1 h
In short: (§2)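 Single-concentration screen of recombinant human aromatase with an NADPH-generating system, at 100 and 200 µM inhibitor, DMSO ≤0.25% (v/v) final. Mix preincubated 10 min at 37°C, then fluorogenic substrate plus β-NADP+ added. Fluorescence read at 488/527 nm over 60 min. % inhibition taken from the RFU ratio of control to test, in triplicate.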

Aromatase [4] = molecular target: T1, Aromatase; experiment: Mixed type inhibition of recombinant human aromatase assessed as substrate Vmax preincubated for 10 mins followed by different substrate concentration and beta-NADP+ addition and measured for 60 mins by fluorescence method based Cornish-Bowden direct linear analysis (reference value: 91.5 /ms); details: 1 h
MDA-MB-231 = experiment: Growth inhibition of human MDA-MB-231 cells incubated for 72 hrs by cell counting based method; type: functional; details: MDA-MB-231, 72 h; in short: as §1
Aromatase [5] = molecular target: T1, Aromatase; experiment: Inhibition of recombinant human aromatase at 200 uM preincubated for 10 mins followed by substrate and beta-NADP+ addition and measured for 60 mins by fluorescence method; details: 1 h; in short: as §2
Aromatase [6] = molecular target: T1, Aromatase; experiment: Inhibition of recombinant human aromatase at 1 uM preincubated for 10 mins followed by substrate and beta-NADP+ addition and measured for 60 mins by fluorescence method; details: 1 h, read-out: INH

Structure (SMILES) | GI50 (MCF7) | IC50 (Aromatase [1]) | Vmax (Aromatase [2]) | inhibition at 100 µM (Aromatase [3]) | Vmax (Aromatase [4]) | GI50 (MDA-MB-231) | inhibition at 200 µM (Aromatase [5]) | inhibition at 1 µM (Aromatase [6])
COc1ccc([C@@H](O)CNC(=O)N[C@@H]2CCCCNC2=O)cc1 | – | – | – | 4% | – | – | 19% | –
O=C(CCc1ccc(O)c(Cl)c1)NCc1csc(=O)[nH]1 | 66.4 µM | 21.7 µM | 85.2 U/ms | 53% | 78.7 U/ms | > 200 µM | 69% | –
O=C(NCc1cc[nH]c(=O)c1)c1ccc(COCC(F)(F)F)cc1 | – | – | – | 3% | – | – | 3% | –
O=C1c2c(O)ccc(O)c2C(=O)c2c(NCCCO)ccc(NCCCO)c21 | 17.9 µM | 11 µM | 21.5 U/ms | 83% | 16.2 U/ms | 6.8 µM | 92% | –
OCC(O)C(O)C(O)C(c1ccc(Cl)cc1)c1ccc(Cl)cc1 (configuration not stated) | – | – | – | 11% | – | – | 10% | –
N#Cc1ccc(C(c2ccc(C#N)cc2)n2cncn2)cc1 [LETROZOLE] | 4.1 µM | – | – | – | – | > 10 µM | – | 91%
NC(CCC(=O)O)C(=O)NC(Cc1c[nH]c2ccccc12)C(=O)O (configuration not stated) | – | – | – | 4% | – | – | 3% | –
O=C1c2c(O)cc(O)cc2O[C@H](c2ccc(O)c(O)c2)[C@H]1O [(+)-TAXIFOLIN] | – | – | – | 46% | – | – | 56% | –
N[C@@H]1CCN(Cc2cc(O)c3cc(F)ccc3n2)C[C@H]1O | > 200 µM | 20.9 µM | 64.6 U/ms | 39% | 50.7 U/ms | > 200 µM | 62% | –
CCSC(C(O)C(O)C(O)C(O)CO)n1cnc2c(S)ncnc21 (configuration not stated) | – | – | – | 2% | – | – | 12% | –

More lines, now with the values ahead:

GI50 (MCF7) | IC50 (Aromatase [1]) | Vmax (Aromatase [2]) | inhibition at 100 µM (Aromatase [3]) | Vmax (Aromatase [4]) | GI50 (MDA-MB-231) | inhibition at 200 µM (Aromatase [5]) | inhibition at 1 µM (Aromatase [6]) | Structure (SMILES)
22.1 µM | 95.3 µM | 79.3 U/ms | 86% | 60.6 U/ms | 16.2 µM | 97% | – | COC(=O)c1ccc(NCC2=CC(=O)c3ccccc3C2=O)cc1
– | – | – | 2% | – | – | 6% | – | CC[C@H](CO)N(Cc1ccccn1)C(=O)c1ccc(=O)[nH]c1
– | – | – | 5% | – | – | 8% | – | Cc1ccc(C(c2ccc(C)c(C)c2)C(O)C(O)C(O)C(O)CO)cc1C (configuration not stated)
– | – | – | 0% | – | – | 3% | – | O=c1cc(CO)oc([C@H](Nc2ccccn2)c2ccccc2O)c1O
– | 6.1 µM | – | 11% | – | – | 58% | – | CC/C(=C(\c1ccc(O)cc1)c1ccc(OCCNC)cc1)c1ccccc1 [ENDOXIFEN]
– | – | – | 27% | – | – | 41% | – | C[C@@H](NC(=O)c1ccc(=O)[nH]c1)c1ccc2[nH]c(=O)[nH]c2c1
– | – | – | 0% | – | – | 0% | – | CC(C)(C)NCC(O)COc1cccc2c1C[C@H](O)[C@H](O)C2 (some centres not stated) [NADOLOL]
21.3 µM | 5.1 µM | 19.3 U/ms | 79% | 15.1 U/ms | 58 µM | 88% | – | CC[C@H](Nc1cc(C)nc(Nc2cccc(O)c2)n1)c1nccs1
– | – | – | 8% | – | – | 8% | – | Nc1nc(O)cc(NC(=S)Nc2ccc(C(=O)O)cc2)n1
– | – | – | 10% | – | – | 13% | – | O=C(C=Cc1ccc(O)c(O)c1)NCC(=O)NC(Cc1ccccc1)C(=O)O (configuration not stated)
